H9c2 TAG inh = inhibitors of triacylglycerol accumulation, primary screen, cell-based, uHTS, fluorescence, H9c2; H9c2 cells, Nile Red lipid (TAG) fluorescence; cells loaded with 200 µM oleic acid; inhibition, % at 12.5 µM; actives 0.66% (n = 230,000);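 active = pattern-corrected inhibition of lipid staining of at least 50% with the nuclear-stain viability signal not falling by more than 50%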;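 also: 0% = DMSO wells and 100% = triacsin C control wells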
Beta2AR agonist = beta2AR agonists driving receptor internalization, primary screen, cell-based, FAP fluorogen, flow cytometry; response, % (concentration not given with the values); actives 0.43% (n = 340,000); Am2.2-beta2AR cells;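 active = response above a set limit, near 3 SD of response in nonfluorescent compounds, cut at about 42% in these data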
Hep lipid drop = inhibitors of hepatocyte lipid droplet formation, primary screen, imaging, high-throughput imaging, BODIPY stain | AML12 mouse hepatocytes, oleate lipid droplets | inhibition, % at 6.5 µM | actives 0.4% (n = 240,000);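 active = lipid droplet intensity inhibited by at least 50%, with more than 500 cells counted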
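Test system: AML12 hepatocytes (mouse); reagent: oleate loading, 100 µM; dosing: one dose, 6.5 µM compound; incubation: overnight exposure; signal: fluorescence imaging, 20x objective, two fields per well; read-out basis: % inhibition of corrected integrated BODIPY droplet signal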
NTR1 ag = agonists of human NTR1, primary screen, imaging, U2OS cells, beta-arrestin-GFP, high content | actives 0.17% (n = 330,000) | activation, % at 20 µM | NTR1-U2OS beta-arrestin-GFP spot imaging, agonist mode;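 active = activation at or above 40% of the spot to cytoplasm intensity ratio, with at least 20 cells analyzed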;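 also: 0% = DMSO without peptide and 100% = 100 nM NTR1 peptide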
Target sequence (P30989 whole entry, looked up): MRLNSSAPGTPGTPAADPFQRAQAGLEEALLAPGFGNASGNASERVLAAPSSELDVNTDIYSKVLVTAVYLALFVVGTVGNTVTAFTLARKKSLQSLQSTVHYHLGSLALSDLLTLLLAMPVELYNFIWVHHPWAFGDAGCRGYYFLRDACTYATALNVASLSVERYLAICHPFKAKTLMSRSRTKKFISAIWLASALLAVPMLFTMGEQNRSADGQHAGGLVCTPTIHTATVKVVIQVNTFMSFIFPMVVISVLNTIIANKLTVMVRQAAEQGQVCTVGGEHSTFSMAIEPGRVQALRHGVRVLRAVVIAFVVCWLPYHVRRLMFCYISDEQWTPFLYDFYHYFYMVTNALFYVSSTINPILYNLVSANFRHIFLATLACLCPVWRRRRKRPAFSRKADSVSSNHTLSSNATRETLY
Arrestin-AP2 inh = inhibitors of beta-arrestin/AP2 binding, primary screen, biochemical, GPCR trafficking, flow cytometry. beta-arrestin 1 C-terminal peptide binding to AP2 beta2-adaptin appendage (human). FITC-arrestin peptide / GST-AP2 beads; AP2 beta2 appendage carries R879A mutation. inhibition, % at 10 µM. actives 0.31% (n = 340,000). AID 504490, 2011;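 active = inhibition above a set limit, near 3 SD of compounds lacking own fluorescence, cut at about 54% in these data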;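 also: plate controls were DMSO wells for no effect and 5 µM unlabelled arrestin peptide for full effect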
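Material – GST-tagged AP2 beta2-adaptin appendage (R879A) on 4 µm glutathione beads · Probe or stimulus – fluorescein-tagged arrestin peptide at 50 nM final · Timing – 12 min plus 1 h, RT · Detection – bead flow cytometry, FITC channel · Read-out basis – inhibition as reduced fluorescein signal on beads, percent · Medium – PBS plus Tween 20 (0.05%) and BSA (0.1%)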
GRK2 aptamer HTS = compounds blocking aptamer binding on GRK2 – biochemical, human GRK2, bead flow cytometry, HTS, primary screen; Beta-adrenergic receptor kinase 1 (Homo sapiens), P25098; FAM-aptamer displacement from GRK2; inhibition of aptamer binding, % at 10 µM; actives 0.59% (n = 330,000);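 active = inhibition of aptamer binding above 40%, roughly 3 SD of noise, on plates passing a quality check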;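 also: median bead fluorescence of bound FAM aptamer so fluorescent compounds give negative values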
Numbers without * were called inactive; . = not tested or not shown. The list is not random: actives were taken first. Their share in the collection is about 2%.

SMILES | H9c2 TAG inh | Beta2AR agonist | Hep lipid drop | NTR1 ag | Arrestin-AP2 inh | GRK2 aptamer HTS
Cc1ccc(C(=O)n2c(=S)nc3ccccn32)cc1 | . | . | -4 | . | . | .
COC(=O)C1=C(C)NC(=S)NC1c1ccc(-c2cccc(Cl)c2)o1 (configuration not stated) | . | 51* | 22 | 4 | -8 | 1
O=c1ccc2c(o1)/C(=C/C=C(Cl)Cl)CCC2 | -1 | 53* | . | -1 | 42 | 1
Cc1nc(NC(=O)CSc2nnc(N)s2)c(Cl)cc1Cl | -9 | -3 | 20 | 1 | 17 | 5
COc1ccc(C(=O)NNC(=O)c2ccccn2)cc1 | 23 | -4 | -3 | 0 | 6 | 0
CCC(=O)NC(c1cc(Cl)c2cccnc2c1O)C1CC1 (configuration not stated) | 52* | -2 | . | 4 | -6 | 0
C=CC[C@]12C[C@@H](OC)C(=O)C=C1O[C@@H](c1ccc(OC)c(OC)c1)[C@H]2C | . | 11 | . | -2 | 0 | 2
CC(=O)N/C(=C\c1ccccc1)C(=O)OCc1cc(C)ccc1C | . | 7 | -11 | 0 | 16 | 7
CCN(CC)c1ccc(N=Cc2ccc([N+](=O)[O-])o2)cc1 | 52* | 4 | -18 | 2 | . | 10
COC(=O)COc1cccc(NC(=O)c2ccc(C)cc2)c1 | 2 | -1 | . | 1 | 5 | 0
Cc1onc(-c2ccccc2)c1C(=O)NC(=S)NNC(=O)c1ccncc1 | . | 8 | 6 | -2 | -2 | 74*
COc1ccc(CNC(=O)CCCCCn2c(SCC#N)nc3cc4c(cc3c2=O)OCO4)cc1 | . | -7 | 56* | 4 | 5 | 0
CC1(C)Cc2c(c(-c3ccco3)nc3sc4c(NCCN5CCOCC5)ncnc4c23)CO1 | 19 | 42 | 5 | 1 | 7 | 3
Cc1ccc(-c2nn(-c3ccccc3)cc2/C=N/NC(=O)CSc2nnc(C)n2-c2ccccc2)cc1 | . | 89* | . | 5 | -1 | 2
CN(c1ccc(OC(=O)c2ccc(-n3cncn3)c([N+](=O)[O-])c2)cc1)S(=O)(=O)c1ccccc1 | 15 | 5 | . | 0 | -3 | 0
CCN(CC)c1ccc(C(=C2C=CC(=[N+](CC)CC)C=C2)c2ccc(N(CC)CC)cc2)cc1 | 136 | 82* | . | . | 90* | .
C#CCOCCOCCOCCNc1nc(N2CCN(C(=O)CCCCCCCCCCNC(=O)[C@H](CCCCN)n3cc(C[C@@H](C)CC)nn3)CC2)nc(N2CCN(C(=O)CCCCCCCCCCNC(=O)[C@@H]([C@H](C)O)n3cc(C)nn3)CC2)n1 | 49 | 77* | . | 4 | 4 | 0
CCOc1cc(C(=O)O/N=C(\N)c2ccccn2)cc(OCC)c1OCC | . | -6 | -1 | 3 | -15 | 0
Oc1ccc(/C=N/NC(=S)Nc2cccnc2)c(O)c1O | 1 | 67* | -24 | . | 17 | .
CC(=Nc1ccccc1C(F)(F)F)c1ccncc1 | . | -26 | -28 | 0 | 22 | 0
CS(=O)(=O)N(CC(=O)N1CCN(c2ccccc2F)CC1)C1CCCCC1 | . | -1 | . | 0 | 1 | 3

Screening data as filed in PubChem BioAssay.
